Calls of active or inactive are those of the source. The rule behind the calls is not given here.
What was measured:
L02 [1] = experiment: Hepatoprotective activity against D-galactosamine-induced cell toxicity in human HL-7702 cells assessed as cell survival incubated for 1 hr prior to D-galactosamine-challenge measured after 24 hrs by MTT assay relative to normal cells; type: functional; design: concentration or dose not given beside the values
How it was run: (§1)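 HL-7702 cells (2 × 10^4 per well) precultured 24 h at 37 °C, 5% CO2 in RPMI 1640 with 10% fetal calf serum, penicillin and streptomycin. Test compound (10 μM) added in fresh medium for 1 h, then 25 mM D-galactosamine for 24 h. MTT 0.5 mg/mL 4 h, formazan in DMSO, OD 492 nm. Survival as % of normal; means ± SD, n = 3; bicyclol 10 μM as positive control.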

[2] = Cytotoxicity against human BGC823 cells by MTT assay; type: cell-based; details: BGC-823
[3] = Cytotoxicity against human HCT8 cells by MTT assay; type: cell-based; details: HCT-8
[4] = Hepatoprotective activity in human HL-7702 cells assessed as inhibition of D-galactosamine-induced cell toxicity incubated for 1 hr prior to D-galactosamine-challenge measured after 24 hrs by MTT assay relative to control; type: functional, L02
A2780 = experiment: Cytotoxicity against human A2780 cells by MTT assay; type: cell-based
A549 = experiment: Cytotoxicity against human A549 cells by MTT assay; type: cell-based
[5] = Cytotoxicity against human Bel7402 cells by MTT assay; type: cell-based; details: Bel-7402
Neuron = experiment: Neuroprotective activity against MPP+-induced neuronal cell injury in neurons (unknown origin); type: functional, cell-based
L02 [6] = experiment: Hepatoprotective activity against D-galactosamine-induced cell toxicity in human HL-7702 cells assessed as cell survival at 10 uM incubated for 1 hr prior to D-galactosamine-challenge measured after 24 hrs by MTT assay relative to normal cells; type: functional; details: read-out: Survival; how it was run: as §1

Row | SMILES | Survival (L02 [1]) | IC50 [2] | IC50 [3] | inhibition (INH) [4] | IC50 (A2780) | IC50 (A549) | IC50 [5] | Activity (Neuron) | viability at 10 µM (L02 [6])
1 | C=C1CC[C@@H]2[C@H]([C@@H]3[C@H]1CC[C@]3(C)O)[C@@]2(C)CC/C=C(/C)CO | 73% | > 10 µM | > 10 µM | 33.6% | > 10 µM | > 10 µM | > 10 µM | inactive | –
2 | C=C1CC[C@@H]2[C@H]([C@@H]3[C@H]1CC[C@]3(C)O)[C@@]2(C)C[C@H]1C=C(C)C(=O)O1 | 68% | > 10 µM | > 10 µM | 24.3% | > 10 µM | > 10 µM | > 10 µM | inactive | –
3 | COC(=O)c1cc(OC)c2c(c1-c1c(CO)cc(OC)c3c1OCO3)OCO2 [BICYCLOL] | – | – | – | 42.5% | – | – | – | – | 76%
4 | C=C1CC[C@@H]2[C@H]([C@@H]3[C@H]1CC[C@]3(C)O)[C@@]2(C)/C=C/C=C(\C)C=O | 88% | > 10 µM | > 10 µM | 69.6% | > 10 µM | > 10 µM | > 10 µM | inactive | –
5 | C=C1CC[C@@H]2[C@H]([C@H]3[C@H](C)CC[C@@H]13)[C@@]2(C)C[C@H](O)/C=C(/C)CO | 73% | > 10 µM | > 10 µM | 36.3% | > 10 µM | > 10 µM | > 10 µM | inactive | –
6 | C=C1CC[C@@H]2[C@H]([C@@H]3[C@H]1CC[C@]3(C)O)[C@@]2(C)C(/C=C/C(C)(C)O)OC (stereo not given in full) | – | > 10 µM | > 10 µM | – | > 10 µM | > 10 µM | > 10 µM | inactive | –
7 | C=C1CC[C@@H]2[C@H]([C@@H]3[C@H]1CC[C@]3(C)O)[C@@]2(C)[C@@H]1C(=O)C(C)=C[C@H]1O | – | > 10 µM | > 10 µM | – | > 10 µM | > 10 µM | > 10 µM | inactive | –
8 | C=C1CC[C@@H]2[C@H]([C@@H]3[C@H]1CC[C@]3(C)O)[C@@]2(C)C/C=C/C(C)(C)O | 70% | > 10 µM | > 10 µM | 27% | > 10 µM | > 10 µM | > 10 µM | inactive | –
9 | C=C1CC[C@@H]2[C@H]([C@@H]3[C@H]1CC[C@]3(C)O)[C@@]2(C)/C=C/C=C(/C)CO | 69% | > 10 µM | > 10 µM | 26.1% | > 10 µM | > 10 µM | > 10 µM | inactive | –
10 | C=C1CC[C@@H]2[C@H]([C@@H]3[C@H]1CC[C@]3(C)O)[C@@]2(C)C[C@@H]1C=C(C)C(=O)O1 | 73% | > 10 µM | > 10 µM | 33.6% | > 10 µM | > 10 µM | > 10 µM | inactive | –

From ChEMBL document CHEMBL3085744, “Hepatoprotective prenylaromadendrane-type diterpenes from the gum resin of Boswellia carterii” (J Nat Prod, 2013)
